Compound activity as filed in PubChem.
PLCg1 inh = PLC-gamma1 enzyme inhibitors, primary screen, biochemical, fluorescence, purified enzyme; inhibition, % at 12.2 µM; 1-phosphatidylinositol 4,5-bisphosphate phosphodiesterase gamma-1 (Homo sapiens), P19174; fluorogenic substrate; 0.84% of 370,000 active; in the data active means inhibition above about 9.5%
PLCb3 inh = human PLC-beta3 inhibitors, primary screen, biochemical, fluorescence; Purified PLC-beta3, fluorogenic substrate; 1-phosphatidylinositol 4,5-bisphosphate phosphodiesterase beta-3 (Homo sapiens), Q01970; 0.18% of 370,000 active; inhibition, % at 12.2 µM;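 further: 0% = median of compound wells on plate and 100% = full blocker control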
Tn6 DDE FP = inhibitors of Tn6 peptide binding to fibrin DD(E), primary screen, biochemical, fluorescence polarization, human fibrin, Tn6 probe | Fibrinogen beta chain (Homo sapiens), P02675 | Fibrin DD(E) TRITC-Tn6 fluorescence polarization displacement | inhibition, % at 8.3 µM | 0.21% of 370,000 active | AID 720509, 2013;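 active means inhibition above a per-campaign cutoff: mean of compounds within control limits plus 3 SD, cut at about 15% in these data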;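 further: 0% = median of all compound wells on the plate and 100% = blocking peptide control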
ADAM17 inh = ADAM17 inhibitors, primary screen, biochemical, QFRET | recombinant ADAM17, EDANS/DABCYL FRET peptide cleavage | Disintegrin and metalloproteinase domain-containing protein 17 (Homo sapiens), P78536 | 0.83% of 370,000 active | inhibition, % at 6.95 µM;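 active means inhibition above the mean of compounds lying between control limits plus 3 SD, set per campaign, cut at about 8.5% in these data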;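 further: 0% = DMSO-only wells as the low control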
ADAM10 inh = human ADAM10 inhibitors, primary screen, biochemical, QFRET, HTS. Disintegrin and metalloproteinase domain-containing protein 10 (Homo sapiens), O14672. inhibition, % at 7 µM. AID 720582, 2013. recombinant ADAM10, EDANS/DABCYL FRET peptide cleavage, 3 h. 0.62% of 370,000 active;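 active means inhibition above a per-campaign cutoff equal to the mean of compounds falling between control-based bounds plus 3 SD, cut at about 20% in these data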;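 further: 0% = DMSO wells while the 100% control is not disclosed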
Target sequence (O14672 214-748 limits assumed): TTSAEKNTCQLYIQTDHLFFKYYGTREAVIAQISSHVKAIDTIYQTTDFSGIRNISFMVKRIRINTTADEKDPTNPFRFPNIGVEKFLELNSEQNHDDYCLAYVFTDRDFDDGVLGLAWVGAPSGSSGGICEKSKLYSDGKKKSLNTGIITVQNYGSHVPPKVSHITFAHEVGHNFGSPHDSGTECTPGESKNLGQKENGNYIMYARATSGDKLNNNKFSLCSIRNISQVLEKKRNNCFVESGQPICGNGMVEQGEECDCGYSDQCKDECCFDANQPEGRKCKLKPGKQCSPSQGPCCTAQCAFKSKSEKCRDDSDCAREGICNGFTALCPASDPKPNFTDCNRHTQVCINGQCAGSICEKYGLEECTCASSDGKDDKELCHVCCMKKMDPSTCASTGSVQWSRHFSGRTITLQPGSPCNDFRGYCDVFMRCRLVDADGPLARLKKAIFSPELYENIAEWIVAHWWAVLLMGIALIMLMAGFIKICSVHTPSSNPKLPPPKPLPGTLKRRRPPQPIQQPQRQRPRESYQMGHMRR
DDE Tn7 FP inh = inhibitors of Tn7 peptide binding to fibrin DD(E), primary screen, biochemical, fluorescence polarization, human fibrin, Tn7 probe | 0.13% of 370,000 active | AID 720508, 2013 | inhibition, % at 8.3 µM | FP displacement of FITC-Tn7 peptide from fibrin DD(E); 0% = median of compound wells per plate | Fibrinogen beta chain (Homo sapiens), P02675;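 active means inhibition above the mean of compounds falling within the control limits plus 3 SD of them, cut at about 14% in these data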;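 further: 0% = plate median of compound wells and 100% = 10 µM Aha-Tn7 peptide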
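Assay system: Fibrin-DD(E) protein isolated from polymerized human fibrin clots; read-out basis: percent inhibition; medium: Tris/NaCl/CaCl2 buffer, pH 7.8; signal: FP measurement; incubation: 10 min plus 3 h, room temperature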
PLCg1 ctr = PLC-gamma1 enzyme inhibitors, counter-screen for PLC-beta3 inhibitor project, biochemical, fluorescence. inhibition, % at 12.3 µM. purified PLC-gamma1, fluorogenic substrate. AID 743258, 2014. shares compounds with PLCg1 inh. 3.1% of 3,300 active; in the data active means inhibition above about 9.5%
PLCbeta3 conf = PLC-beta3 inhibitor confirmation, biochemical, fluorescence, purified enzyme; shares compounds with PLCg1 inh; fluorogenic substrate fluorescence; inhibition, % at 12.3 µM; 1% of 3,300 active
* = called active by the depositor; / = no result given. Compounds with a hit are over-represented: about 2.3% of the library has one in this group of screens. Unless noted, no stated cut-off is given here; in the data, active means inhibition above about 11%; inactive means the rest.

SMILES	PLCg1 inh	PLCb3 inh	Tn6 DDE FP	ADAM17 inh	ADAM10 inh	DDE Tn7 FP inh	PLCg1 ctr	PLCbeta3 conf
CN(C1=C(NC(=O)c2ccc(Cl)cc2)C(=O)c2ccccc2C1=O)c1ccccc1	12*	1	0	4	13	2	7	5
O=C(Cn1c(NCCCO)nc2ccccc21)c1ccc(Br)cc1	7	12*	1	2	15	-1	1	3
COc1ccc(-c2noc3c2-c2nc(C(C)C)sc2CC3)cc1	11*	1	-11	3	5	-6	-6	-4
CC(C)(C)NC(=O)c1ccc(COCC(F)(F)F)o1	2	0	-1	1	-11	2	/	/
COC(=O)C1=C(C)N(Cc2ccccc2)C(=S)N[C@H]1c1ccc(Br)cc1	1	-3	3	1	6	-2	/	/
CCOC(=O)/C(C#N)=C1/C=CN(c2ccccc2)C=N1	11*	6	4	6	7	-7	7	7
CCOC(=O)[C@H]1[C@H]2COc3ccc(C)cc3[C@@H]2N2C(=O)CN(Cc3ccc(C)cc3)C(=O)[C@@]12C	0	-1	6	1	2	2	/	/
Cn1cnnc1SCc1ccc(C(=O)O)cc1	0	1	-4	-4	3	-2	/	/
CC(C)C[C@H]1COc2cc(Br)ccc2S(=O)(=O)N1Cc1cn(CCC2OCCCO2)nn1	1	0	6	-1	-2	-6	/	/
N#Cc1ccc(S(=O)(=O)N2CCN(CC(=O)Nc3ccccc3C(=O)NC3CC3)CC2)cc1	9.7*	2	0	-8	-13	-1	7	3
Cc1ccccc1NS(=O)(=O)c1ccc(C)c(NS(C)(=O)=O)c1C	9.9*	-1	-4	-4	-1	9	2	0
Oc1ccccc1C1OCC2(CO1)COC(c1ccccc1O)OC2 (centres undefined)	0	3	10	0	-1	9	/	/
COc1ccc(/C=C2/CN(Cc3ccc(OC)cc3OC)C3=N[C@H](c4ccccc4)CC(=O)N32)cc1	-22	-31	-4	2	-4	4	/	/
Cc1cc(C)nc(Nc2nc(C(N)c3ccccc3)cs2)n1 (centres undefined)	-11	-2	-4	-8	-14	2	/	/
O=C(O)c1ccc(S(=O)(=O)N2CCCc3ccccc32)cc1	9.9*	0	2	3	4	-2	-4	1
CCCOc1ncnc2c1sc1nc3c(cc12)COC(C)(C)C3	7	-1	7	0	-3	2	/	/
CCC(C)Nc1nc2c(c(=O)[nH]c(=O)n2C)n1CCC(C)C (centres undefined)	10*	11*	-4	5	10	7	0	7
O=C1CSc2ccc(C(=O)N3CCCC(C(=O)N4CCCN(Cc5ccccc5)CC4)C3)cc2N1 (centres undefined)	3	-2	1	2	0	9	/	/
Cc1ccc(S(=O)(=O)N2C3CCCCC3O[C@H]2CC(=O)c2ccccc2)cc1 (some centres undefined)	3	2	5	1	0	4	/	/
Cc1cc(C(=O)CSc2n[nH]c(-c3ccccc3F)n2)c(C)n1Cc1cccs1	10*	3	4	6	10	-6	-9	-7
Cc1cc(C(=O)O[C@@H]2CCC[C@@]3(C(=O)N(Cc4ccccc4)c4ccccc43)[C@H]2NC(=O)CCc2ccccc2)no1	3	5	-4	4	12	-7	/	/
CC1CC2(CCCCC2)Nc2ccc3ccccc3c21 (centres undefined)	-22	-28	-1	-17	-55	-3	/	/
COc1ccc(CCNC(=O)c2cc3ccccn3n2)cc1	0	1	-5	0	0	2	/	/
CC(=O)N(C)c1ccc(OCC(O)COc2ccc(N(C)C(C)=O)cc2)cc1	3	-1	-2	-1	-5	-1	/	/
Cc1cc(C(=O)NCC2CCCCC2)ccc1[N+](=O)[O-]	11*	1	-2	4	1	-7	-6	-1
SMILES	PLCg1 inh	PLCb3 inh	Tn6 DDE FP	ADAM17 inh	ADAM10 inh	DDE Tn7 FP inh	PLCg1 ctr	PLCbeta3 conf
O=C1C(=O)N(CCO)C(c2ccc(Br)cc2)/C1=C(\O)c1ccccc1 (centres undefined)	12*	4	6	6	14	2	-5	1
O=C(Nc1nc(-c2ccc(F)c(F)c2)cs1)Nc1ccc(F)cc1F	10*	3	-2	3	0	-3	3	-1
COc1ccc(-n2c(C)cc(/C=C3/SC(=S)N(C)C3=O)c2C)cc1	11*	-3	4	-3	0	-1	-23	-19
C/C(CC(=O)Nc1ccccc1C)=N\NC(=O)Cc1csc(N)n1	9.9*	5	-6	6	8	-2	-6	-2
Cc1nc([N+](=O)[O-])c(Br)n1CC(=O)c1cccc([N+](=O)[O-])c1	9.9*	6	-1	-1	0	-6	9	-3
CN(CC(=O)Nc1ccc(Cl)c(C(F)(F)F)c1)C(=O)c1ccc(S(=O)(=O)N2CCOCC2)cc1	-2	-5	7	3	-3	3	/	/
O=S1(=O)c2ccc(N3CC[C@H](O)C3)cc2O[C@H]2CCN1C2	1	-4	1	-7	-4	0	/	/
C#CCOCCOCCOCCNc1nc(N2CCN(C(=O)[C@H](CCCCN)n3cc([C@@H](N)C(C)CC)nn3)CC2)nc(N2CCN(C(=O)[C@H](CCCCN)n3cc([C@@H](N)C(C)CC)nn3)CC2)n1 (some centres undefined)	10*	7	-5	-5	-12	-1	0	6
C=CCn1c(SCC(=O)Nc2ccc(CCCC)cc2)nnc1-c1ccc(Cl)cc1	-2	0	-6	-2	0	-2	/	/
O=C(NCc1cccc(C(F)(F)F)c1)C1CC2Cn3c(nc4ccccc43)C2N1Cc1ccccc1 (centres undefined)	6	12*	2	3	10	-6	-5	-1
CC(C)CC(N)c1csc(NC(=O)NCCc2ccccc2)n1 (centres undefined)	6	0	2	0	-20	3	/	/
